Inhibition and Inhibition data for 33 molecules are collected here from ChEMBL document CHEMBL2040545, “Anti-influenza activity of marchantins, macrocyclic bisbibenzyls contained in liverworts” (2011).

The target in test [1] is Polymerase acidic protein (Influenza A virus (A/Puerto Rico/8/1934(H1N1))) (UniProt P03433). Description: Inhibition of PA endonuclease at 10 uM. The class given is functional. The method, boiled down:
(§1)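 Recombinant His-tagged influenza A PA N-terminal endonuclease domain from E. coli, purified on Ni2+-agarose and then Q anion exchange, used at about 0.1 µM (0.35 µg/100 µl). Buffer at pH 7.3, 1 µg M13mp18 single-stranded circular DNA as substrate, compound at 1 or 10 µM. Digestion read by agarose electrophoresis with ethidium bromide staining. No-enzyme control included.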

Test [2] has the same target. In words: Inhibition of PA endonuclease at 1 uM. The class given is functional. The method, boiled down:
as §1

For test [3] the target is unchanged. In words: Inhibition of Influenza Viral Focus Formation at 50 uM relative to control. The class given is functional, cell-based. The settings on record: Canis lupus familiaris, MDCK. The gist of the method:
(§2)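 MDCK cells infected with B/Malaysia/2506/2004 at m.o.i. 0.001, adsorbed 30 min at 37 °C, washed. Compound (50, 12.5 or 3.1 µM, DMSO vehicle) added in growth medium, no pre-incubation. Supernatant sampled daily over 3 days at 37°C. Each sample titrated 10-fold on fresh MDCK, ethanol-fixed after 1 day. Foci stained with anti-NP serum and the PAP/DAB method, then counted as FFU/ml.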

For test [4] the target is unchanged. Description: Inhibition of Influenza Viral Focus Formation at 13 uM relative to control. The settings on record: Canis lupus familiaris, MDCK. The class given is functional, cell-based. The gist of the method:
as §2

A short description of test [5]: (§3) Inhibition of Influenza Replication. The class given is functional, Canis lupus familiaris, MDCK. The gist of the method:
(§4)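 MDCK monolayers (MEM, 10% FBS, 37 °C). Compounds at 6.25–50 µM, DMSO vehicle, premixed 30 min at 37°C with TCID50 of A/Hiroshima/52/2006 (H3N2), A/Solomon/3/2006 (H1N1) or B/Malaysia/2506/2004, then added to PBS-washed cells. Incubated 4 days at 34°C, 5% CO2. Cells fixed in 10% formaldehyde; surviving cells stained with naphthol blue black.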

Test [6] is described as follows: as §3. The class given is functional, Canis lupus familiaris, MDCK. The method, boiled down: as §4
This is another data set of the same source.

The nature of test [7]: as §3. The class given is functional, Canis lupus familiaris, MDCK. The method, boiled down: as §4
The source holds these as a separate data set.

The source made the active and inactive calls. No cut-off for these calls is given here.

What is called inhibition is the relative decrease from the control value, in per cent. With `CC(C)=CCOc1c2occc2cc2ccc(=O)oc12`, the inhibition result in test [1] and in test [2] was “inactive” in each case.
On to `Oc1ccc2cc1Oc1ccc(cc1)CCc1cccc(c1)Oc1c(O)cccc1CC2`, for which the inhibition entry in test [1] and in test [2] was “inactive” throughout.
In the case of `COc1cc(O)cc(C(=O)c2cc(C)cc(OC)c2OC)c1CO`, the inhibition result in test [1] and in test [2] was “inactive” each time.
On to `COC(=O)c1[nH]c(C(=O)OC)c(-c2c[nH]c3ccc(O)cc23)c1-c1c[nH]c2ccccc12`, for which the inhibition entry in test [1] and in test [2] was “inactive” throughout.
For the molecule `C[C@H]1OC(=O)C=C[C@@H]1O`, the inhibition entry in test [1] and in test [2] was “inactive” throughout.
On to `COc1c2ccoc2cc2oc(=O)ccc12`, for which the inhibition entry in test [1] and in test [2] was “inactive” in each case.
For the molecule `COc1cccc2c(-c3ccc(O)c4c(OC)cccc34)ccc(O)c12`, the inhibition result in test [1] and in test [2] was “inactive” in each case.
On to `C/C=C(\C)C(=O)CC1C2=CC(=O)[C@](C)(OC(C)=O)C(=O)C2=COC12OC(C)CCC2O` (stereo partly specified), for which the inhibition result in test [1] and in test [2] was “inactive” each time.
`COc1ccc2c(c1)CCc1ccc(cc1)Oc1cc(ccc1O)CCc1ccc-2c(O)c1`: the inhibition result in test [1] and in test [2] was “inactive” each time. In addition, the values for the inhibition in test [3] and in test [4] were 5.56% and -3.59%, respectively.
Consider `COC1=CC(=O)O[C@@H](/C=C/c2ccccc2)C1`, for which the inhibition result in test [1] and in test [2] was “inactive” in each case.
With `COc1ccc2ccc(=O)oc2c1CC=C(C)C`, the inhibition result in test [1] and in test [2] was “inactive” throughout.
With `COc1c2occc2cc2ccc(=O)oc12`, the inhibition entry in test [1] and in test [2] was “inactive” in each case.
For `CC1(C)OC1COc1c2occc2cc2ccc(=O)oc12` (stereo unspecified), the inhibition result in test [1] and in test [2] was “inactive” each time.
On to `COc1cc(C)cc(C(=O)c2cc(O)cc(OC)c2CO)c1O`, for which the inhibition result in test [1] and in test [2] was “inactive” each time.
In the case of `COc1c2ccoc2c(OCC=C(C)C)c2oc(=O)ccc12`, the inhibition entry in test [1] and in test [2] was “inactive” each time.
Regarding `CC(C)[C@@H](C)/C=C/[C@@H](C)[C@H]1CCC2=C3C=CC4=CCCC[C@]4(C)[C@H]3CC[C@@]21C`, the inhibition entry in test [1] and in test [2] was “inactive” throughout.
On to `COC1=CC(=O)O[C@@H](CCc2ccccc2)C1`, for which the inhibition entry in test [1] and in test [2] was “inactive” each time.
As for `Oc1ccc2c(c1)CCc1ccc(O)c(c1)Oc1ccc(cc1)CCc1cccc(c1)O2`, the inhibition result in test [1] and in test [2] was “inactive” each time.
Regarding `COC1=CC(=O)O[C@@H](/C=C/c2ccc3c(c2)OCO3)C1`, the inhibition entry in test [1] and in test [2] was “inactive” in each case.
As for `C=CCc1ccc(O)c(-c2ccc(O)c(CC=C)c2)c1`, the inhibition result in test [1] and in test [2] was “inactive” throughout.
With `Oc1ccc2cc1Oc1ccc(cc1)CCc1cccc(O)c1Oc1cccc(c1)CC2`, the inhibition entry in test [1] and in test [2] was “inactive” each time.
For `C=CCc1ccc(O)c(-c2cc(CC=C)ccc2O)c1`, the inhibition entry in test [1] and in test [2] was “inactive” throughout.
Regarding `COc1c2ccoc2c(OC)c2oc(=O)ccc12`, the inhibition result in test [1] and in test [2] was “inactive” in each case.
`COC(=O)c1[nH]c(C(=O)OC)c(-c2c[nH]c3ccc(O)cc23)c1-c1c[nH]c2ccc(O)cc12`: the inhibition result in test [1] and in test [2] was “inactive” each time.
In the case of `COC1Cc2cccc(c2)Oc2c(O)cccc2CCc2ccc(cc2)Oc2cc1cc(O)c2O` (stereo unspecified) [MARCHANTIN E], the inhibition result in test [1] was “Active”. Moreover, the inhibition result in test [2] was “inactive”. The figures for the Inhibition in test [5], in test [6] and in test [7] were 50 µM, 50 µM and 25 µM, respectively. For the same molecule, the inhibition in test [3] turned out to be 4.44%; in test [4], 2.96%.
For `CC(C)=CCOc1c2ccoc2cc2oc(=O)ccc12`, the inhibition entry in test [1] and in test [2] was “inactive” in each case.
As to `COc1ccc(/C=C/c2cc(OC)cc(=O)o2)cc1`, the inhibition result in test [1] and in test [2] was “inactive” throughout.
As for `COc1cc2c(cc1O)-c1ccc(O)cc1CCc1cc(O)c(O)c(c1)Oc1ccc(cc1)CC2`, the inhibition result in test [1] was “Active”. In test [2], the inhibition entry is “inactive”. Further, the inhibition was 5.11% in test [3] and -4.66% in test [4].
For the molecule `Oc1cc2cc(c1O)Oc1ccc(cc1)CCc1cccc(O)c1Oc1cccc(c1)CC2` [MARCHANTIN A], the inhibition result in test [1] is “Active”. Further, the inhibition entry in test [2] was “inactive”. This molecule yielded an Inhibition in test [7] of 50 µM. The inhibition in test [3] came out at 10.2%; in test [4], 2.33%.
For `Oc1cc2cc(c1O)Oc1ccc(cc1)CCc1ccc(O)c(O)c1Oc1cccc(c1)CC2`, in test [1], the inhibition entry was “Active”. Further, the inhibition entry in test [2] was “inactive”.
`Oc1cccc(CCc2ccc(Oc3cc(CCc4cccc(O)c4)cc(O)c3O)cc2)c1` [PERROTETTIN F]: in test [1], the inhibition entry was “Active”. In addition, in test [2], the inhibition entry is “inactive”. In test [7], this molecule returned an Inhibition of 50 µM.
Take `COc1cccc2c1Oc1cccc(c1)CCc1cc(OC)c(OC)c(c1)Oc1ccc(cc1)CC2`: the inhibition entry in test [1] and in test [2] was “inactive” in each case. The figures for the inhibition in test [3] and in test [4] were 5.78% and -2.75%, respectively.
Turning to `COc1cc(/C=C/c2ccccc2)oc(=O)c1`, the inhibition entry in test [1] and in test [2] was “inactive” in each case.
